Calls of active or inactive are those of the source. The rule behind the calls is not given here.

From ChEMBL document CHEMBL2429718, “MT-Stabilizer, Dictyostatin, Exhibits Prolonged Brain Retention and Activity: Potential Therapeutic Implications” (ACS Med Chem Lett, 2013) come the findings set out here.

The nature of series [1]: AUC (0.5 to 16 hrs) in CD1 mouse brain at 5 mg/kg, ip administered as single dose at 4 hrs. Format: ADME, organism-based. Also noted: time 0.5-16 hr, dose 5 mg/kg, route intraperitoneal.
The nature of series [2]: (§1) Plasma concentration in CD1 mouse at 5 mg/kg, ip administered as single dose at 16 hrs. It counts as ADME, organism-based. Also noted: dose 5 mg/kg, route intraperitoneal. The settings on record: CD1, mouse, plasma. A digest of the protocol: (§2)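 CD1 mice received one i.p. dose of 5 mg/kg. Blood and brain were taken from groups of animals at several times after dosing, with n = 3 mice per time point, and compound levels were measured in plasma and brain. Exposure was expressed as AUC over 0.25–4 h. Concentrations at 4 h and 16 h are given as mean ± SD.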

Series [3] has as its system HEK293. The series can be described thus: Stabilization of microtubule in HEK293 cells assessed as increase in acetylated alpha-tubulin after 4 hrs by ELISA. Format: cell-based. Conditions: Homo sapiens. Summed up:
(§3)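 In HEK293 cells, microtubule stabilization was read as compound-induced elevation of acetylated α-tubulin. Compounds were tested across a concentration series that included 1, 10 and 100 nM, with n = 4 per condition. Values are given as mean ± SEM.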
(ELISA stands for enzyme-linked immunosorbent assay.)

For series [4], the system named is Plasma. Briefly: Fraction unbound in CD1 mouse plasma at 5 mg/kg, ip dministered as single dose. It counts as ADME, organism-based. Also noted: dose 5 mg/kg, route intraperitoneal. Conditions: in vivo.
Series [5] can be described thus: Drug uptake in CD1 mouse brain at 5 mg/kg, ip administered as single dose at 4 hrs. The settings on record: read-out: Drug uptake. It counts as ADME, organism-based. Details: dose 5 mg/kg, route intraperitoneal. Summed up:
as §2

The subject of another series is Brain. Briefly: Stabilization of microtubule brain in CD1 mouse assessed as increase in acetylated alpha-tubulin at 5 mg/kg, ip administered as single dose measured after 7 days relative to vehicle-treated control. Format: functional, organism-based. Also noted: dose 5 mg/kg. A digest of the protocol: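 Wild-type mice received one i.p. dose of 5 mg/kg, with DMSO as vehicle control, and 3 mice per treatment. Brains were collected 7 days later and the acetylated α-tubulin to α-tubulin ratio was measured. The mean ratio of treated mice was normalized to that of vehicle-treated mice.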

Series [6] in a line: Plasma concentration in CD1 mouse at 5 mg/kg, ip administered as single dose at 4 hrs. It counts as ADME, organism-based. Details: dose 5 mg/kg, route intraperitoneal. Summed up:
as §2

A short description of series [7]: Fraction unbound in CD1 mouse brain at 5 mg/kg, ip administered as single dose. Format: ADME, organism-based. Details: dose 5 mg/kg, route intraperitoneal. The settings on record: in vivo.
Series [8] deals with HEK293. The series can be described thus: Stabilization of microtubule in HEK293 cells assessed as increase in acetylated alpha-tubulin at 1to 10 nM after 4 hrs by ELISA. It counts as cell-based. The settings on record: Homo sapiens. A digest of the protocol:
as §3

The nature of series [9]: Drug uptake in CD1 mouse brain at 5 mg/kg, ip administered as single dose at 16 hrs. It counts as ADME, organism-based. The settings on record: read-out: Drug uptake. Details: dose 5 mg/kg, route intraperitoneal. Summed up:
as §2

The nature of series [10]: AUC (0.25 to 4 hrs) in CD1 mouse plasma at 5 mg/kg, ip administered as single dose at 4 hrs. It counts as ADME, organism-based. Details: time 0.25-4 hr, dose 5 mg/kg, route intraperitoneal. A digest of the protocol: as §2
Series [11] can be described thus: AUC (0.25 to 4 hrs) in CD1 mouse brain at 5 mg/kg, ip administered as single dose at 4 hrs. It counts as ADME, organism-based. Details: time upper 4 hr, time lower 0.25 hr, dose 5 mg/kg, route intraperitoneal. Summed up:
as §2

The subject of series [12] is Plasma. Described as §1. Conditions: mouse, in vivo, 16 h, BLD = below limit of detection. Details: dose 5 mg/kg, route intraperitoneal. It counts as ADME, organism-based. Summed up: as §2
The test system of series [13] is HEK293. Briefly: Stabilization of microtubule in HEK293 cells assessed as increase in acetylated alpha-tubulin at 100 nM after 4 hrs by ELISA. It counts as cell-based. Conditions: Homo sapiens. Summed up: as §3

`C=C/C=C\[C@H](C)[C@@H]1OC(=O)/C=C\C=C\[C@@H](C)[C@@H](O)C[C@H](O)/C=C\[C@H](C)[C@H](O)[C@@H](C)C[C@@H](C)CC[C@@H](O)[C@@H]1C` [DICTYOSTATIN] gave an AUC(0-t) in series [1] of 6.25 µM·h. Further, the results for the concentration at 16 h in [2] and in [9] were 77 nM and 383 nM, respectively. The Activity entry in the series with HEK293 [3] is “Dose-dependent effect”. For the same compound, the Fu is reported as 0.9% with Plasma [4] and 0.5% in series [7]. Also, the figures for the concentration at 4 h in series [5] and in series [6] were 412 nM and 83 nM, respectively. The result in the series on Brain and with HEK293 [8] was Active. Besides, the AUC(0-t) at 4 h in series [10] worked out at 5.54 µM·h.

For the compound `C=C/C=C\[C@H](C)[C@H](OC(N)=O)[C@@H](C)[C@H](O)[C@@H](C)C/C(C)=C\[C@H](C)[C@@H](O)[C@@H](C)/C=C\[C@@H](O)C[C@@H]1OC(=O)[C@H](C)[C@@H](O)[C@H]1C` [DISERMOLIDE], the results for the area under the curve AUC(0-t) at 4 h in series [11] and in series [10] were 0.112 µM·h and 0.439 µM·h, respectively. Moreover, the Activity entry in the series on HEK293 [3] was “Dose-dependent effect”.

As to `C/C1=C/C[C@@H](/C(C)=C/c2csc(C)n2)OC(=O)C[C@H](O)C(C)(C)C(=O)[C@H](C)[C@@H](O)[C@@H](C)CCC1` [EPOTHILONE D], the Cp entry with Plasma [12] is on record as “BLD”. The Activity result with HEK293 [3] is “Dose-dependent effect”. Also, the concentration at 4 h amounted to 161 nM in series [5] and 19 nM in [6]. In addition, the result in the series on HEK293 [13] was Active. The concentration at 16 h in series [9] was 111 nM.

Broadly, the AUC(0-t) is the area under the concentration-time curve up to a stated or last time point.
